Experimental data: ChEMBL document CHEMBL2331124, “Efficient synthesis of anacardic acid analogues and their antibacterial activities” (Bioorg Med Chem Lett, 2013)
≈ marks a conversion by molar mass, not a printed value.

Key:
[1] = system: Staphylococcus aureus; test: Antibacterial activity against glycopeptide-intermediate Staphylococcus aureus NRS 19 assessed as growth inhibition after 24 hrs by CLSI twofold serial broth microdilution method; format: functional; settings: NRS 19, 24 h
In short: (§1)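 CLSI-standard twofold serial broth microdilution; MIC read-out in μg/mL, with vancomycin tested alongside as reference antibiotic.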

[2] = system: Staphylococcus aureus; test: Antibacterial activity against Staphylococcus aureus ATCC 25923 assessed as growth inhibition after 24 hrs by CLSI twofold serial broth microdilution method; format: functional; settings: ATCC 25923, 24 h; in short: as §1
[3] = system: Staphylococcus aureus; test: Antibacterial activity against methicillin-resistant Staphylococcus aureus ATCC 43300 assessed as growth inhibition after 24 hrs by CLSI twofold serial broth microdilution method; format: functional; settings: ATCC 43300, 24 h
In short: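 Read-out was the MIC in μg/mL, determined by twofold serial broth microdilution to CLSI standards.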

[4] = Cytotoxicity against HEK293 cells after 24 hrs by resazurin assay; format: cell-based; settings: human
[5] = Cytotoxicity against human HepG2 cells after 24 hrs by resazurin assay; format: cell-based

Structure (SMILES)	MIC [1] [µg/mL]	MIC [2] [µg/mL]	MIC [3] [µg/mL]	CC50 at 24 h [4] [µM]	CC50 at 24 h [5] [µM]
O=C(O)c1c(O)cccc1CCc1ccc2ccccc2c1	> 128	> 128	> 128	> 100	> 100
CCN(CC)C(=O)c1c(O)cc(O)cc1CCc1ccc2ccccc2c1				30.6	36.4
O=C(O)c1c(O)cccc1/C=C/c1ccccc1				> 100	> 100
CCN(CC)C(=O)c1c(O)cccc1CCc1ccc2ccccc2c1				> 100	> 100
COc1cc(C)cc(C=Cc2ccc3ccccc3c2)c1C(=O)O (mixture of isomers)	> 128	> 128	> 128	119	117
CCN(CC)C(=O)c1c(/C=C/c2ccc3ccccc3c2)cccc1OC				116	
O=C(O)c1c(O)cccc1C=Cc1ccc2ccccc2c1 (mixture of isomers)	64	64	64	97	71
COc1cc(Cl)cc(C=Cc2ccc3ccccc3c2)c1C(=O)O	128 (≈ 378 µM)	> 128	64 (≈ 189 µM)	93	104
CCN(CC)C(=O)c1c(/C=C\c2ccc3ccccc3c2)cc(OC)cc1OC				> 100	> 100
COc1cc(CCc2ccccc2)cc(OC)c1OC				> 100	> 100
COc1cc(O)c(C(=O)O)c(C=Cc2ccc3ccccc3c2)c1 (mixture of isomers)	128	> 128	128	65	79
CCN(CC)C(=O)c1c(/C=C/c2ccc3ccccc3c2)cc(OC)cc1OC				> 100	> 100
COc1cc(/C=C/c2ccccc2)cc(OC)c1OC				62.6	38.4
Cc1cc(O)c(C(=O)O)c(CCc2ccc3ccccc3c2)c1	128 (≈ 418 µM)	32 (≈ 104 µM)	64 (≈ 209 µM)	40	38
O=C(O)c1c(O)cccc1CCc1ccccc1				> 100	> 100
Oc1cc(CCc2ccc3ccccc3c2)cc(O)c1O				> 100	> 100
O=C(O)c1c(O)cc(Cl)cc1CCc1ccc2ccccc2c1	128 (≈ 392 µM)	16 (≈ 49 µM)	16 (≈ 49 µM)	35	35
COc1cc(CCc2ccc3ccccc3c2)cc(OC)c1OC				> 100	> 100
COc1cc(/C=C\c2ccccc2)cc(OC)c1OC				36	20.2
CCN(CC)C(=O)c1c(/C=C\c2ccc3ccccc3c2)cccc1OC				38.7	28
Cc1cc(O)c(C(=O)O)c(C=Cc2ccc3ccccc3c2)c1 (mixture of isomers)	32	16	16	52	30
CCN(CC)C(=O)c1c(CCc2ccc3ccccc3c2)cccc1OC				85.7	35.8
O=C(O)c1c(O)cc(Cl)cc1C=Cc1ccc2ccccc2c1 (mixture of isomers)	16	16	16	38	25
COc1cc(/C=C\c2ccc3ccccc3c2)cc(OC)c1OC [NAPHTHYLCOMBRETASTATIN]				> 100	> 100
COc1cc(C=Cc2ccc3ccccc3c2)c(C(=O)O)c(OC)c1	> 128	> 128	> 128	> 100	> 100
COc1cccc(C=Cc2ccc3ccccc3c2)c1C(=O)O (mixture of isomers)	> 128	> 128	> 128	> 100	> 100
CCN(CC)C(=O)c1c(CCc2ccc3ccccc3c2)cc(OC)cc1OC				> 100	59
Oc1cc(CCc2ccccc2)cc(O)c1O				106	102
COc1cc(/C=C/c2ccc3ccccc3c2)cc(OC)c1OC				23.4	16.8
COc1cc(O)c(C(=O)O)c(CCc2ccc3ccccc3c2)c1	128 (≈ 397 µM)	64 (≈ 199 µM)	64 (≈ 199 µM)	65	71
